Source: publication PMC9616053 (ACS chemical neuroscience, 2022)
*1 amine or outer side, *2 acyl side, *3 side chain or, on linkers, in order; H or OH if unused. Where a SMILES comes first, the peptide text is derived from it. [ ]: non-standard residue; d: D form. X1 = Cc1ccc2c(c1)CCN([*:1])[C@@H]2C(=O)[*:2]

Experiments:
Casp3 = target: T1, Casp3 (Homo sapiens, UniProt P42574); assay: fluorescence-based in vitro biochemical; conditions: for Casp2 Selectivity, Ki (Casp3) / Ki (Casp2): Table 1
T1 sequence (P42574 29-175 limits assumed): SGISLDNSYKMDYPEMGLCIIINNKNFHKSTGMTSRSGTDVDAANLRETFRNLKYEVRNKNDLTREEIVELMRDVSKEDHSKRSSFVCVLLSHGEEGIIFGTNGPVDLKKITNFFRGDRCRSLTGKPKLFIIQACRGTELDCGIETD
T1 sequence (P42574 176-277 limits assumed): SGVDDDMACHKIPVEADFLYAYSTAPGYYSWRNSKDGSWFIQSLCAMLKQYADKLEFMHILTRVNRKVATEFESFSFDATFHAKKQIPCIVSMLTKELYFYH

Thrombin a = Thrombin a (Homo sapiens, UniProt P00734); assay: Thrombin a inhibition; assay type: biochemical
Casp9 = target: T2, Casp9 (Homo sapiens, UniProt P55211); assay: in vitro caspase panel assay, Casp9; assay type: biochemical
T2 sequence (P55211 1-315 limits assumed): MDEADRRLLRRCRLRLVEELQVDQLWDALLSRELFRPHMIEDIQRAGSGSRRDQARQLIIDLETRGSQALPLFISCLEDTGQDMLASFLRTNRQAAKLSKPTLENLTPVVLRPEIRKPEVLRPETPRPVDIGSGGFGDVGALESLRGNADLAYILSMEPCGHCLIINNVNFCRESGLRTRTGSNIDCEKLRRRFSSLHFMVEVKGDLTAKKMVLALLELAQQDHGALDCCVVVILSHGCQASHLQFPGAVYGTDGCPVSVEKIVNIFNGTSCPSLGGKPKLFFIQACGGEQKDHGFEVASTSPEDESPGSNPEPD
T2 sequence (P55211 331-416 limits assumed): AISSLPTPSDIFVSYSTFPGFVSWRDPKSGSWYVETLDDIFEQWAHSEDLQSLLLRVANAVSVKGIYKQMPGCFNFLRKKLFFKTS

Casp1 = target: T3, Casp1 (Homo sapiens, UniProt P29466); assay: in vitro caspase panel assay, Casp1; assay type: biochemical
T3 sequence (P29466 120-297 limits assumed): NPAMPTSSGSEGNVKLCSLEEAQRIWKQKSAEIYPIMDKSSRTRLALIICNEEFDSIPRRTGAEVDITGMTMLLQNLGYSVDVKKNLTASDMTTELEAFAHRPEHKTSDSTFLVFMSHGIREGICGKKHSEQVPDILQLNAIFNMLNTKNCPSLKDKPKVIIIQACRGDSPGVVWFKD
T3 sequence (P29466 317-404 limits assumed): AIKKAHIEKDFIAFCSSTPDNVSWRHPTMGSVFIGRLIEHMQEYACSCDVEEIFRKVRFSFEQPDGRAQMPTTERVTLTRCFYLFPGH

Casp7 = target: T4, Casp7 (Homo sapiens, UniProt P55210); assay: in vitro caspase panel assay, Casp7; assay type: biochemical
T4 sequence (P55210 24-198 limits assumed): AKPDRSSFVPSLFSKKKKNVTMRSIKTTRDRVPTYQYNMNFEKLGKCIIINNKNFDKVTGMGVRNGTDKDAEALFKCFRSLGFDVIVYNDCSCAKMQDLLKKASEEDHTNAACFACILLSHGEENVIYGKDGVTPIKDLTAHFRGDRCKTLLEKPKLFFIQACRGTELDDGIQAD
T4 sequence (P55210 207-303 limits assumed): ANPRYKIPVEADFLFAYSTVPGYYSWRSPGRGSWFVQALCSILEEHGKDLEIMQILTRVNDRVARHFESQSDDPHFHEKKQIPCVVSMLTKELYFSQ

[1] = system: primary hippocampal neurons from transgenic mice overexpressing P301S tau; assay: mEPSC recording in primary hippocampal neurons from PS19; assay type: cell-based, mouse; conditions: 10 μM, 3 days; for average frequency of mEPSCs: six groups
Casp2 = target: T5, Casp2 (Homo sapiens, UniProt P42575); assay: fluorescence-based in vitro biochemical
T5 sequence (P42575 170-325 limits assumed): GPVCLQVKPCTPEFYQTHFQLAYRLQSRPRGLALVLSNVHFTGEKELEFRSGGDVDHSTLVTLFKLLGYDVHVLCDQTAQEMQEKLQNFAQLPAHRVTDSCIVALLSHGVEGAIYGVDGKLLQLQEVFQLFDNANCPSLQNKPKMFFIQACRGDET
T5 sequence (P42575 348-452 limits assumed): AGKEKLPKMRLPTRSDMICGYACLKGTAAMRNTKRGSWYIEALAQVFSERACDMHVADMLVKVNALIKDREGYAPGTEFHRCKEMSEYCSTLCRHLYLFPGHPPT

[2] = system: cultured rat hippocampal neurons expressing P301S tau; assay type: cell-based; conditions: 10 μM for 3 days, versus untreated wild-type and P301S tau neurons
Method in brief: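 Primary hippocampal cultures from Sprague-Dawley rat pups at postnatal day 0 or 1. At 5–7 DIV, neurons were co-transfected with plasmids for DsRed (morphology label) and GFP-tagged wild-type or P301S tau. Test compound was added at 17–18 DIV for 3 days. Live neurons were imaged at 20–21 DIV.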

Cathepsin B = Cathepsin B (Homo sapiens, UniProt P07858); assay: Cathepsin B inhibition; assay type: biochemical
Casp6 = target: T6, Casp6 (Homo sapiens, UniProt P55212); assay: in vitro caspase panel assay, Casp6; assay type: biochemical
T6 sequence (P55212 24-179 limits assumed): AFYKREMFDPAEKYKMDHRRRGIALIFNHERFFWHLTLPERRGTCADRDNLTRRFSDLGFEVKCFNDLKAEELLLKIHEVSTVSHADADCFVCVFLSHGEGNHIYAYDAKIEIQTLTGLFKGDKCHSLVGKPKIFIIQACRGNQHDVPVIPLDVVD
T6 sequence (P55212 194-293 limits assumed): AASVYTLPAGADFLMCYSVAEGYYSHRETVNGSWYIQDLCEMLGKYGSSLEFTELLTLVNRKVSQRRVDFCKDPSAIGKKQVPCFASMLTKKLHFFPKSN

[3] = target: T7, Casp2-mediated cleavage of tau at D314 (Homo sapiens, UniProt P42575); assay: in vitro caspase-2-catalyzed tau cleavage assay; assay type: biochemical
T7 sequence (P42575 170-325 limits assumed): T5 sequence (P42575 170-325 limits assumed)
T7 sequence (P42575 348-452 limits assumed): T5 sequence (P42575 348-452 limits assumed)

Structure (SMILES)	Ki (Casp3) [µM]	Casp2 Selectivity, Ki (Casp3) / Ki (Casp2) (Casp3)	IC50 (Thrombin a) [µM]	activity at thrombin (Thrombin a)	Ki (Casp9) [µM]	selectivity Casp2 versus Casp9 (Casp9) [fold]	Ki (Casp1) [µM]	selectivity Casp2 versus Casp1 (Casp1) [fold]	Ki (Casp7) [µM]	selectivity Casp2 versus Casp7 (Casp7) [fold]	average amplitude of mEPSC responses, Tau −/+ versus Tau −/− neurons [1]	cumulative curve of mEPSC amplitudes, Tau −/+ compared with Tau −/− [1]	average frequency of mEPSCs [1]	Ki (Casp2) [µM]	density of dendritic spines [2]	IC50 (Cathepsin B) [µM]	activity at cathepsin B (Cathepsin B)	Ki (Casp6) [µM]	selectivity Casp2 versus Casp6 (Casp6) [fold]	IC50 [3] [µM]
Cc1ccc2c(c1)CCN(C(=O)[C@@H](NC(=O)[C@H](CCCC(=O)O)NC(=O)[C@@H]1Cc3ccccc3N1)C(C)C)[C@@H]2C(=O)N[C@H](C#N)CC(=O)O [Compound 1, (S)-6-(((S)-1-((S)-1-(((S)-2-carboxy-1-cyanoethyl)carbamoyl)-6-methyl-3,4-dihydroisoquinolin-2(1H)-yl)-3-methyl-1-oxobutan-2-yl)amino)-5-((S)-indoline-2-carboxamido)-6-oxohexanoic acid]	0.933	123	> 100	weak activity	> 31.6	> 2000	> 100	> 2000	15.8	> 2000	do not differ significantly	not significantly shifted	no significant differences	0.00759	no significant differences	18.6	weak activity	> 100	> 2000	2.02
CC(=O)N[C@H](C(=O)N[C@@H](CC(=O)O)C(=O)N[C@H](C(=O)N1CCc2cc(C)ccc2[C@H]1C(=O)N[C@H](C=O)CC(=O)O)C(C)C)C(C)C [Compound 2b, (S)-3-((S)-2-acetamido-3-methylbutanamido)-4-(((S)-1-((S)-1-(((S)-1-carboxy-3-oxopropan-2-yl)carbamoyl)-6-methyl-3,4-dihydroisoquinolin-2(1H)-yl)-3-methyl-1-oxobutan-2-yl)amino)-4-oxobutanoic acid] (Ac-VDV[X1]D-aldehyde)	–	70	–	–	> 31.6	–	2.75	–	> 31.6	–	–	shifted to the left but less markedly	no significant differences	–	–	38	–	> 100	–	–
